Key:
[1] = target: Human immunodeficiency virus type 1 reverse transcriptase (Human immunodeficiency virus 1, UniProt Q72547); test: Inhibition of recombinant HIV1 reverse transcriptase RNase H expressed in Escherichia coli JM109 using RNA/DNA duplex substrate HTS1 as substrate
Gag-Pol polyprotein = Gag-Pol polyprotein (Human immunodeficiency virus type 1 group M subtype B (isolate HXB2)(HIV-1), UniProt P04585); test: Inhibition of recombinant HIV1 reverse transcriptase polymerase expressed in Escherichia coli JM109 assessed as decrease in extension of 18 nucleotide DNA primer annealed to 100 nucleotide DNA template measured after 30 mins; design: species or system Human immunodeficiency virus 1
Procedure, shortened: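 18-nt DNA primer annealed to 100-nt DNA template (40 nM) was extended by 20 nM RT with dNTPs in 50 mM Tris pH 7.8, 50 mM NaCl, 1% DMSO, with increasing compound concentrations. Reactions were started with 6 mM MgCl₂, run 30 min at 37 °C, and stopped with EDTA. dsDNA formed was quantified by fluorescent dye (ex/em 504/531 nm), and dose-response data were fitted to a logistic curve.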

[2] = Cytotoxicity against human P4R5 cells assessed as reduction in cell viability after 72 hrs by XTT assay; format: cell-based
Procedure, shortened: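 P4R5 cells seeded at 4 × 10³ per well in DMEM/10% FBS with puromycin ([…]). Cells treated with 1% DMSO or varying compound concentrations for 72 h, then viability read by XTT kit. CC50 = concentration giving 50% cell death, mean from at least two independent experiments.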

[3] = target: Human immunodeficiency virus type 1 integrase (Human immunodeficiency virus 1, UniProt Q7ZJM1); test: Inhibition of HIV integrase strand transfer activity expressed in Escherichia coli BL21 (DE3) using 5' biotin ATGTGGAAAATCTCTAGCA primer annealed with ACTGCTAGAGATTTTCCACAT 3' Cy5 template preincubated for 10 mins followed by primer/template addition measured after 30 mins by fluorescence assay
Procedure, shortened: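 Purified HIV integrase in 10 mM HEPES pH 7.5, 10% glycerol, 10 mM MnCl₂, 1 mM DTT, with compounds in duplicate at 0.13–100 (final), 10 min at 25 °C. 500 nM biotin/Cy5 oligo duplex added, 30 min at 37 °C, EDTA quench. Products captured on streptavidin beads, washed, NaOH-denatured, formamide-eluted, read at 635/675.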

[4] = test system: Human immunodeficiency virus 1; test: Antiviral activity against HIV1 infected in human P4R5 cells assessed as reduction in viral infection preincubated with cells for 24 hrs followed by viral infection measured after 48 hrs by fluorescence based MAGI assay; format: functional, organism-based
Procedure, shortened: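 P4R5 indicator cells were seeded at 4 × 10³ per well in DMEM/10% FBS with puromycin. They were pretreated for 24 h with 1% DMSO or a range of compound concentrations, then infected with HIV-1 at an MOI of 1.25 for another 48 h. Cells were lysed and β-galactosidase was read by fluorescence with MUG substrate. EC50 is given as mean ± SD of at least two independent experiments.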

[5] = Selectivity ratio of CC50 for human P4R5 cells to EC50 for HIV1 infected in human P4R5 cells; format: toxicity, cell-based
Procedure, shortened: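 P4R5 indicator cells, 4 × 10³ per well in DMEM/10% FBS with puromycin. […] Cytotoxicity arm: uninfected cells, compound for 72 h, XTT read-out; CC50 is 50% cell death. Each value is mean ± SD of ≥2 independent experiments.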

Chain of Human immunodeficiency virus type 1 integrase (Q7ZJM1 whole entry): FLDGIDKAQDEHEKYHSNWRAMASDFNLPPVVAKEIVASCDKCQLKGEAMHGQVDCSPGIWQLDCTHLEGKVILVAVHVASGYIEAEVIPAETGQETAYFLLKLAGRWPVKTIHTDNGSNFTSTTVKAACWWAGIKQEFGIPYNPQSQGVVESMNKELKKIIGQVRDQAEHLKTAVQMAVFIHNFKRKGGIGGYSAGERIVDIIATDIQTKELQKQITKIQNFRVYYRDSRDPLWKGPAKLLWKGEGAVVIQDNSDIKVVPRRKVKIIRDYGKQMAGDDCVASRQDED

Structure (SMILES) | IC50 [1] | IC50 (Gag-Pol polyprotein) | CC50 [2] | IC50 [3] | EC50 [4] | Ratio CC50/EC50 [5]
CC(C)c1c(Cc2ccc(F)cc2)n(COCc2ccc(F)cc2)c(=O)n(O)c1=O | 6.2 µM | – | – | – | – | –
CC(C)c1c(Cc2ccccc2)n(COCc2ccccc2)c(=O)n(O)c1=O | 2.5 µM | – | – | – | – | –
CC(C)c1c(Cc2ccccc2)n(COCc2ccc(F)cc2)c(=O)n(O)c1=O | 2.1 µM | – | – | – | – | –
CCOCn1c(Cc2ccccc2)c(C(C)C)c(=O)n(O)c1=O | 6.8 µM | – | – | – | – | –
CCOCn1c(Cc2ccc(F)cc2)c(C(C)C)c(=O)n(O)c1=O | > 25 µM | – | – | – | – | –
CC(C)c1c(Cc2ccccc2)n(COCc2ccc(F)cc2F)c(=O)n(O)c1=O | 1.8 µM | – | – | – | – | –
CC(C)c1c(Cc2ccccc2)n(COCc2cccc(Cl)c2F)c(=O)n(O)c1=O | 0.9 µM | – | – | – | – | –
CC(C)c1c(Cc2ccccc2)n(COCc2ccc(F)cc2)c(=O)n(C)c1=O | 7 µM | – | – | – | – | –
COn1c(=O)c(C(C)C)c(Cc2ccccc2)n(COCc2ccc(F)cc2)c1=O | 11 µM | – | – | – | – | –
CC(C)c1c(Cc2ccccc2)n(COCCc2ccc(F)cc2)c(=O)n(O)c1=O | 2.8 µM | – | – | – | – | –
CC(C)c1c(Cc2ccccc2)n(COCCCCc2ccc(F)cc2)c(=O)n(O)c1=O | 1.8 µM | – | – | – | – | –
CC(C)c1c(Cc2ccccc2)n(CCc2ccc(F)cc2)c(=O)n(O)c1=O | 6.6 µM | – | – | – | – | –
CC(C)c1c(Cc2ccccc2)n(CCCc2ccc(F)cc2)c(=O)n(O)c1=O | 3.8 µM | – | – | – | – | –
CC(C)c1c(Cc2ccccc2)n(CCCCc2ccc(F)cc2)c(=O)n(O)c1=O | 0.9 µM | – | – | – | – | –
CCc1c(Cc2ccccc2)c(=O)n(O)c(=O)n1COCc1ccc(F)cc1 | 15 µM | – | – | – | – | –
CC(C)c1c(Cc2ccc(F)cc2)n(Cc2ccccc2)c(=O)n(O)c1=O | 10 µM | – | – | – | – | –
CC(C)c1c(Cc2ccc(F)cc2)n(Cc2ccc(F)cc2)c(=O)n(O)c1=O | 13 µM | – | – | – | – | –
CC(C)c1c(Cc2ccccc2)n(Cc2ccccc2)c(=O)n(O)c1=O | 15 µM | – | – | – | – | –
Cc1cc(-c2ccc(Cc3cc(=O)n(O)c(=O)[nH]3)cc2)ccc1F | 0.011 µM | > 10 µM | > 100 µM | > 100 µM | > 20 µM | –
O=c1cc(Cc2ccc(Br)cc2)[nH]c(=O)n1O | 0.011 µM | > 10 µM | 64 µM | > 100 µM | > 20 µM | –
CCOCn1c(Cc2ccc(-c3ccccc3)cc2)cc(=O)n(O)c1=O | > 5 µM | – | > 100 µM | – | > 20 µM | –
O=c1cc(Cc2ccc(-c3ccc(C(F)(F)F)cc3C(F)(F)F)cc2)[nH]c(=O)n1O | 0.085 µM | > 10 µM | > 100 µM | > 100 µM | > 20 µM | –
O=c1cc(Cc2cccc(-c3cccc(Cl)c3)c2)[nH]c(=O)n1O | 0.02 µM | 10 µM | 62 µM | > 100 µM | 11 µM | 4 to 6
O=c1cc(Cc2ccc(-c3ccc(Cl)c(F)c3)cc2)[nH]c(=O)n1O | 0.0094 µM | > 10 µM | 59 µM | > 100 µM | 15 µM | –

Structure (SMILES) | IC50 [1] | IC50 (Gag-Pol polyprotein) | CC50 [2] | IC50 [3] | EC50 [4] | Ratio CC50/EC50 [5]
O=c1cc(Cc2ccc(-c3ccc(C(F)(F)F)cc3)cc2)[nH]c(=O)n1O | 0.047 µM | > 10 µM | > 100 µM | > 100 µM | 16 µM | –
O=c1cc(Cc2cccc(-c3cccc(C(F)(F)F)c3)c2)[nH]c(=O)n1O | 0.037 µM | > 10 µM | > 100 µM | > 100 µM | > 20 µM | –
O=c1cc(Nc2ccc(-c3ccccc3)cc2)[nH]c(=O)n1O | – | 2 µM | – | – | – | –
CCOCn1c(Cc2ccc(-c3cc(OC)cc(OC)c3)cc2)c(C)c(=O)n(O)c1=O | 6.7 µM | – | – | – | – | –
O=c1cc(Cc2ccc(-c3ccccc3)cc2)[nH]c(=O)n1O | 0.016 µM | > 10 µM | 11 µM | > 100 µM | 10 µM | –
O=c1cc(Cc2ccc(-c3cccc(F)c3)cc2)[nH]c(=O)n1O | 0.028 µM | > 10 µM | 24 µM | > 100 µM | 12 µM | –
COc1ccc(-c2cccc(Cc3cc(=O)n(O)c(=O)[nH]3)c2)cc1F | 0.0077 µM | > 10 µM | 20 µM | > 100 µM | 12 µM | –
O=c1cc(Cc2ccc(-c3ccc(F)cc3F)cc2)[nH]c(=O)n1O | 0.015 µM | > 10 µM | 11 µM | > 100 µM | 5.6 µM | –
O=c1cc(Cc2cccc(-c3ccc(Cl)cc3)c2)[nH]c(=O)n1O | 0.012 µM | > 10 µM | 27 µM | > 100 µM | 7.6 µM | 4 to 6
CCOCn1c(Cc2ccc(-c3ccc(C(F)(F)F)cc3)cc2)cc(=O)n(O)c1=O | 2.1 µM | – | – | – | – | –
COc1ccc(-c2ccc(Cc3cc(=O)n(O)c(=O)[nH]3)cc2)cc1F | 0.0076 µM | > 10 µM | 49 µM | > 100 µM | 11 µM | 4 to 6
O=c1cc(Cc2cccc(Br)c2)[nH]c(=O)n1O | 0.013 µM | > 10 µM | 63 µM | > 100 µM | > 20 µM | –
O=c1cc(Cc2ccc(-c3cccc(Cl)c3)cc2)[nH]c(=O)n1O | 0.016 µM | > 10 µM | > 100 µM | > 100 µM | > 20 µM | –
O=c1cc(Cc2cccc(-c3cc(Cl)cc(C(F)(F)F)c3)c2)[nH]c(=O)n1O | 0.038 µM | > 10 µM | > 100 µM | > 100 µM | 20 µM | –
CCc1c(-c2ccc(F)cc2)n(COCc2ccc(F)cc2)c(=O)n(O)c1=O | 17 µM | – | – | – | – | –
CCOCn1c(Cc2ccc(-c3ccc(C#N)cc3)cc2)c(C)c(=O)n(O)c1=O | 5.2 µM | – | – | – | – | –
O=c1cc(Cc2ccc(-c3cccc(C(F)(F)F)c3)cc2)[nH]c(=O)n1O | 0.025 µM | > 10 µM | > 100 µM | > 100 µM | > 20 µM | –
O=c1cc(Cc2ccc(-c3cc(Cl)cc(C(F)(F)F)c3)cc2)[nH]c(=O)n1O | 0.015 µM | > 10 µM | > 100 µM | > 100 µM | > 20 µM | –
Cc1cc(-c2cccc(Cc3cc(=O)n(O)c(=O)[nH]3)c2)ccc1F | 0.0088 µM | > 10 µM | 37 µM | > 100 µM | 12 µM | –
O=c1cc(Cc2cccc(-c3ccccc3)c2)[nH]c(=O)n1O | 0.016 µM | > 10 µM | 16 µM | > 100 µM | 9.6 µM | –
CCOCn1c(Cc2ccc(-c3ccccc3)cc2)c(C)c(=O)n(O)c1=O | 6.2 µM | – | – | – | – | –
CCOCn1c(Cc2ccc(-c3ccc(Cl)c(F)c3)cc2)cc(=O)n(O)c1=O | 0.43 µM | – | – | – | – | –
O=c1cc(Cc2ccc(-c3ccc(Cl)cc3Cl)cc2)[nH]c(=O)n1O | 0.0092 µM | > 10 µM | > 100 µM | > 100 µM | 13 µM | –
O=c1cc(Cc2cccc(-c3cccc(F)c3)c2)[nH]c(=O)n1O | 0.018 µM | > 10 µM | 14 µM | > 100 µM | 9.9 µM | –
